# Hits are enriched below; roughly 29% of the tested compounds scored in any of these assays.
# CYP2C19 inh: human CYP2C19 inhibition; P33261; inhibition, % at 5 µM; CYP2C19 Supersomes, luciferin-H EGE luminescence, 30 min; 96,000 tested, 21% active;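 active = CYP2C19 inhibition above a set limit at 5 µM in the primary screen, cut at about 50% in these data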;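 note: plate controls were negative control wells for no effect and 2.5 mM tranylcypromine positive control for full effect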
# CYP2C9 activ: CYP2C9 (human) activation; recombinant CYP2C9, luciferin-H conversion, luminescence; hits give high values; factor 1 = untreated enzyme, 0 = blocked; AID 1024; P11712; activation factor at 5 µM; 96,000 tested, 1.4% active;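 active = activation factor of 2 or more for CYP2C9 at a 5 µM dose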;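 note: 0 = sulfaphenazole-blocked wells and 1 = vehicle-only wells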
# Target sequence (P11712 whole entry, looked up): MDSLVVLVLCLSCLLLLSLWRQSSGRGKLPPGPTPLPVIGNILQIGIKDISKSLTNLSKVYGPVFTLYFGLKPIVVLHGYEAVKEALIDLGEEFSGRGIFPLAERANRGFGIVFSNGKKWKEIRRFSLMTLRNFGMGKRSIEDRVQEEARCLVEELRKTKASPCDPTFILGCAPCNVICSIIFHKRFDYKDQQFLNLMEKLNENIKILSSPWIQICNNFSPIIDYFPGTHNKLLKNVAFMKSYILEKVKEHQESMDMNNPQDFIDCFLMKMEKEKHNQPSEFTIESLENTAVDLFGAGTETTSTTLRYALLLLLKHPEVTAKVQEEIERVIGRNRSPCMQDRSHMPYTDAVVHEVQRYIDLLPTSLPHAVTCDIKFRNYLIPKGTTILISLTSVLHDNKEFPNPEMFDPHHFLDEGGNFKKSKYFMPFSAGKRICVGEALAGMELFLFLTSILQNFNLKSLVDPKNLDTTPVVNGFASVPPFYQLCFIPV
# CYP2C9 inh: human CYP2C9 inhibition. P11712. CYP2C9 Supersomes, luciferin-H conversion, luminescence. inhibition, % at 5 µM. 96,000 tested, 20% active;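 active = blocking of liver enzyme CYP2C9 beyond about 50% at 5 µM, limit read from the data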
# CYP2C19 act: cytochrome P450 2C19 (human) activation; P33261; recombinant CYP2C19, luciferin-H EGE luminescence; hits give high values; 0 = fully inhibited enzyme, 1 = untreated enzyme; activation factor at 5 µM; 96,000 tested, under 10 active; AID 1025;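 active = activation factor of at least 2 at 5 µM in the primary screen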;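 note: 0 = wells with 2.5 mM tranylcypromine and 1 = vehicle-only wells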
# tolC growth inh: E. coli tolC mutant growth inhibition; E. coli BW25113 tolC mutant growth, OD615; growth inhibition, % at 10 µM (by protocol); 65,000 tested, 2.2% active; AID 573;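 active = growth inhibition at or above a cutoff equal to the mean over every tested compound plus 3 SD, cut at about 60% in these data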;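 note: growth measured after 20 h incubation at 37 °C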
#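 Doses: one dose of 10 µM final / Material: E. coli BW25113 ΔtolC::kan, tolC deletion mutant strain / Buffer or medium: LB with kanamycin 50 µg/mL / Evaluation: percent growth inhibition / Detection: optical density read at 615 nm / Incubation: 37 °C, 20 h exposure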
# Ecoli WT expand: growth inhibitors of E. coli BW25113 wild type | AID 710 | OD600 absorbance | growth inhibition, % at 100 µM | 98,000 tested, 0.15% active;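 active = growth inhibition above about 50% at one test dose, limit read from the data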;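 note: growth measured after 20 h incubation at 37 °C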
# * = called active by the depositor; x = not tested or not shown.
SMILES,CYP2C19 inh,CYP2C9 activ,CYP2C9 inh,CYP2C19 act,tolC growth inh,Ecoli WT expand
O=C1Nc2cc3c(cc2Sc2ccccc21)OCCO3,26.4,1.1,-6.3,0.7,4.0,-1.0
COc1ccc2sc(N3C(=O)CC(Cc4cccc(C)c4)C3=O)nc2c1 (stereo not drawn),11.0,0.7,26.4,0.9,x,-2.0
Cc1ccc(NC(=O)c2ccc(CSc3nnnn3C)cc2)cc1,16.5,0.8,21.3,0.8,x,-7.0
CCCCC(=O)OCC(=O)c1[nH]c(C)c(C(=O)OCC)c1C,-13.3,0.2,83.3*,1.1,x,-6.0
O=C(COC(=O)Cc1ccc2c(c1)OCCO2)Nc1ccc(S(=O)(=O)N2CCCC2)cc1,-17.3,0.8,24.7,1.2,x,1.0
O=C(Nc1ccc2c(c1)C(=O)N(CC1CCCO1)C2=O)c1ccc(Cl)c(Cl)c1 (stereo not drawn),-27.0,0.7,25.5,1.3,x,-2.0
COc1ccccc1-n1c(CNc2c(C)cccc2C)nnc1SCC(=O)N1CCOCC1,0.6,1.1,-5.1,1,8.5,-2.0
CCOC(=O)c1c(C2COc3ccccc3O2)csc1NC(=O)c1ccccc1 (stereo not drawn),16.9,0.3,70.8*,0.8,x,-25.0
C=CCn1c(SCc2nc3c(c(=O)[nH]c(=O)n3CCCC)n2CCC)nnc1-c1ccccc1,44.3,0.2,83.8*,0.6,16.1,-7.0
Cc1cccc(N(C)C(=O)CCS(=O)(=O)c2cccc3nonc23)c1,94.0*,0.8,20.2,0.1,-1.9,3.0
CCOC(=O)C(C)Oc1ccc(C2NC(=O)NC(C)=C2C(=O)Nc2ccccc2C)cc1 (stereo not drawn),20.3,0.8,21.2,0.8,-7.6,-7.0
CCc1nnc(NC(=O)CSc2nnc(-c3cccnc3)n2CC)s1,-2.2,0.8,18.6,1,x,3.0
COc1ccccc1NC(=O)c1ccc(S(=O)(=O)N2CCCC2)cc1,4.6,0.8,23.5,1,-4.5,5.0
CC1(C(=O)Nc2nnc(SCc3ccccc3)s2)Cc2ccccc2C(=O)O1 (stereo not drawn),14.8,0.2,79.0*,0.9,x,2.0
CCOC(=O)Cc1nnc(NC(=O)CSc2nnc3c4ccccc4n(C(C)C)c3n2)s1,77.6*,0,98.1*,0.2,-16.2,-3.0
Cc1cc(NC(=O)COc2cccc(C)c2C)no1,20.3,0.7,26.7,0.8,-0.5,3.0
Cc1cc(C2C(C#N)=C(N)OC3=C2C(=O)CC(C)(C)C3)c(C)s1 (stereo not drawn),38.2,0.7,33.8,0.6,x,8.0
Cc1occc1C(=O)NCc1ccccc1F,45.2,0.5,50.6*,0.5,-4.5,12.0
CC(=O)NC12CC3CC(C1)CC(C(=O)Nc1nccs1)(C3)C2,84.7*,0.4,55.7*,0.2,-7.1,6.0
CCOc1ccc(/C(O)=C2\C(=O)C(=O)N(CCN(C)C)C2c2cc(OC)ccc2OC)cc1Cl (stereo not drawn),x,x,x,x,-13.6,x
Cc1ccc(S(=O)(=O)NC(=O)c2cc(C)n(-c3cc(S(=O)(=O)N4CCOCC4)ccc3N3CCCC3)c2C)cc1,-7.1,0.7,28.1,1.1,x,-4.0
Cc1c(C(=O)O)sc2nc3n(c(=O)c12)CCC(C)CC3 (stereo not drawn),x,x,x,x,-1.1,x
COc1ccc(N=C(N(C)C)P(=O)(N(C)C)N(C)C)cc1,8.0,1.1,-8.1,0.9,-9.6,-1.0
COc1cc(/C=C(\C#N)c2nc3ccccc3[nH]2)c([N+](=O)[O-])cc1OCc1ccccc1,43.4,0.2,76.0*,0.6,x,-10.0
Cc1ccc(P(=Nc2ccccc2)(N2CCOCC2)N2CCOCC2)o1,4.5,0.8,22.9,1,-16.6,6.0
SMILES,CYP2C19 inh,CYP2C9 activ,CYP2C9 inh,CYP2C19 act,tolC growth inh,Ecoli WT expand
CC(C)C(NC(=O)c1ccccc1)c1nnc(SCC(=O)Nc2nccs2)n1C (stereo not drawn),1.9,0.9,8.9,1,x,4.0
COC(=O)c1ccc(-n2c(C)ccc2-c2ccccc2)cc1,85.7*,0.1,86.0*,0.1,x,4.0
CCCCn1c(=O)[nH]c(=O)c2c1nc(COc1ccc(C#N)cc1)n2CCC,25.4,0.1,90.0*,0.7,6.2,-6.0
CCCn1nnc(NC(=O)c2cc(Br)ccc2OC)n1,74.3*,3.6*,-260.5,0.3,-7.1,5.0
Cc1nnc(SCCC(=O)Nc2nc(-c3ccccc3)ns2)s1,53.2*,0.6,39.6,0.5,41.4,2.0
C=CCSc1nc2c(c(=N)n1CC=C)C1CCCC1S2 (stereo not drawn),31.9,0.6,35.7,0.7,95.5*,6.0
COC(=O)Cn1ncn2c(cc3oc(C)cc32)c1=O,-14.0,0.7,27.3,1.1,-9.5,9.0
Nc1nnnn1/N=C/c1ccc(O)cc1,68.4*,0.2,84.4*,0.3,x,22.0
Cc1noc(C)c1CN1C(=O)NC2(CCc3ccccc3C2)C1=O (stereo not drawn),x,x,x,x,7.8,-6.0
O=C1c2ccccc2C(=O)N1CSc1ncccn1,60.6*,1.7,-65.2,0.4,-11.9,1.0
Cc1ccc2nc(-c3cccc(NC(=O)c4ccco4)c3)[nH]c2c1,90.6*,0.1,90.8*,0.1,4.8,5.0
COC(=O)c1ccc(CN(C(C)=O)c2ccccc2)o1,69.3*,1,1.9,0.3,10.4,-3.0
N#Cc1c(C(F)(F)F)cc(-c2ccccc2)nc1SCc1nc(N)nc(N2CCOCC2)n1,81.2*,0.2,79.5*,0.2,-0.5,-1.0
COc1cccc(C(=O)/C=C/Nc2ccc(S(=O)(=O)Nc3cccc(C(C)=O)c3)cc2)c1,34.1,0.2,77.7*,0.7,x,-16.0
O=C(NCc1ccccn1)C(C(=O)c1ccc(F)cc1)n1ccccc1=O (stereo not drawn),-12.5,1.2,-19.8,1.1,-8.1,-10.0
COc1cccc(-c2csc(N3CCN(C(=S)Nc4ccccc4Cl)CC3)n2)c1,72.6*,0.4,63.6*,0.3,x,-19.0
c1ccc2[nH]c(CSc3nnc(-c4ccncc4)o3)nc2c1,79.8*,0.2,81.0*,0.2,14.1,5.0
CC/C(CC(C)(C)c1ccccc1)=N\O,78.6*,0.8,25.0,0.2,-5.1,12.0
CCS(=O)(=O)n1nc(-c2ccccc2)nc1SC,56.1*,1.1,-11.4,0.4,x,-10.0
COCCn1nnnc1CN(Cc1cccnc1)Cc1cc2cc(OC)ccc2[nH]c1=O,25.3,0.9,10.8,0.7,-16.9,5.0
CC(CCc1ccccc1)C(=O)NO (stereo not drawn),41.5,1.1,-14.3,0.6,-5.7,10.0
CCOC(=O)c1ccc(-n2c(=S)sc3c(=O)[nH]c(C)nc32)cc1,6.3,1.1,-13.6,0.9,9.8,-5.0
O=C(NC1CCCCCCC1)c1cnccn1,63.3*,0.9,5.6,0.4,10.8,9.0
Cc1cccc(OCC(=O)NCc2ccncc2)c1C,74.2*,0.4,55.1*,0.3,-9.9,4.0
Nc1c(Cl)cc(Cl)cc1C(=O)OCC(=O)NC1CC1,41.4,2.1*,-112.6,0.6,x,-5.0
CC(=O)N1CCN(c2ccccc2NC(=O)COc2ccc(Br)cc2)CC1,30.3,0.6,38.5,0.7,x,-3.0
CSc1nc2cc(Cl)ccc2s1,0.2,0.9,6.6,1,-14.8,14.0
